Experimental data published in ChEMBL document CHEMBL1136753, “Optimization of 2-phenylaminoimidazo[4,5-h]isoquinolin-9-ones: orally active inhibitors of lck kinase” (J Med Chem, 2003).

Assays:
[1] = molecular target: Tyrosine-protein kinase ZAP-70 (Homo sapiens, UniProt P43403); test: Inhibition of Zeta-chain (TCR) associated protein kinase 70 kDa (ZAP-70)
In short: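 Kinase-panel IC50 with ATP at or below the Km of each listed kinase. Each value is the mean of two or more separate determinations, each in duplicate.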

[2] = molecular target: Proto-oncogene tyrosine-protein kinase Src (Homo sapiens, UniProt P12931); test: Inhibition of Src protein tyrosine kinase
In short: (§1)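 DELFIA tyrosine kinase assay on neutravidin-coated plates. Substrate is biotinylated poly-Glu₄-Tyr₁, with ATP at or below Km. Compounds are tested in 10-point dose response. After 45 min at room temperature, Eu-labelled anti-phosphotyrosine is added and time-resolved fluorescence is read (ex 360/em 620 nm). IC₅₀ is the mean of ≥2 determinations in duplicate.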

[3] = molecular target: Vascular endothelial growth factor receptor (Homo sapiens, UniProt P17948+P35916+P35968); test: Inhibition of Vascular endothelial growth factor receptor; assay type: protein assay; in short: as §1
[4] = molecular target: Serine/threonine-protein kinase Chk1 (Homo sapiens, UniProt O14757); test: Inhibition of Serine/threonine-protein kinase Chk1
In short: (§2)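 Run externally by the Dundee consortium kinase panel with 100 µM ATP. IC50 values in µM.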

[5] = molecular target: MAP kinase-activated protein kinase 2 (Homo sapiens, UniProt P49137); test: Inhibition of MAP kinase-activated protein kinase 1b/MAP kinase-activated protein kinase 2
In short: (§3)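 Serine/threonine kinase panel run through the Dundee consortium with ATP at 100 µM. IC₅₀ values are reported.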

[6] = molecular target: Mitogen-activated protein kinase; ERK1/ERK2 (Homo sapiens, UniProt P27361+P28482); test: Inhibition of Mitogen-activated protein kinase; assay type: protein assay; in short: as §3
[7] = molecular target: Serine/threonine-protein kinase Sgk1 (Homo sapiens, UniProt O00141); test: Inhibition of Serum/glucocorticoid regulated kinase; in short: as §3
[8] = molecular target: Rho-associated protein kinase 2 (Homo sapiens, UniProt O75116); test: Inhibition of Protein kinase ROCK2; in short: as §3
[9] = molecular target: Hepatocyte growth factor receptor (Homo sapiens, UniProt P08581); test: Inhibition of Hepatocyte growth factor receptor; assay type: cell-based; in short: as §1
[10] = molecular target: AMP-activated protein kinase, AMPK; test: Inhibition of AMP-activated Protein Kinase; assay type: protein-complex assay; in short: as §3
[11] = molecular target: Cyclin-dependent kinase 2 (Homo sapiens, UniProt P24941); test: Inhibition of Cyclin-dependent kinase 2; in short: as §3
[12] = molecular target: Tyrosine-protein kinase CSK (Homo sapiens) (UniProt P41240); test: Inhibition of Csk tyrosine kinase; settings: concentration not given here
In short: (§4)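 DELFIA tyrosine kinase assay: enzyme at 0.8 nM final, biotin-poly-Glu₄-Tyr₁ substrate, 1 µM final ATP. Ten-point dilutions from 1 µg/mL final, 45 min at room temperature. Phosphotyrosine read by Eu-anti-phosphotyrosine time-resolved fluorescence. IC₅₀ is the mean of two or more determinations in duplicate.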

[13] = molecular target: Tyrosine-protein kinase ITK/TSK (Homo sapiens, UniProt Q08881); test: Inhibition of IL-2-inducible T-cell kinase (Itk kinase) was measured using DELFIA (dissociation enhanced lanthanide fluoroimmunoassay); in short: as §1
[14] = molecular target: Glycogen synthase kinase-3 beta (Homo sapiens, UniProt P49841); test: Inhibition of Glycogen synthase kinase-3 beta; in short: as §3
[15] = molecular target: Receptor tyrosine-protein kinase erbB-2 (Homo sapiens, UniProt P04626); test: Inhibition of Protein kinase HER-2; in short: as §1
[16] = Inhibition of PHK phosphorylase kinase
[17] = molecular target: Cyclin-dependent kinase 4 (Homo sapiens, UniProt P11802); test: Inhibition of Cyclin-dependent kinase 4; in short: as §3
[18] = molecular target: Tyrosine-protein kinase SYK (Homo sapiens, UniProt P43405); test: Inhibition of Syk protein tyrosine kinase; in short: as §1
[19] = test system: Jurkat; test: Inhibition of Calcium release in jurkat cells; assay type: functional, cell-based; settings: Homo sapiens
In short: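 Jurkat cells loaded with Fluo-3, washed in HBSS with 1 mM CaCl₂, 1 mM MgCl₂, 10 mM HEPES, 2 mM probenecid, 1% FBS, pH 7.4. Final 3 × 10⁵ cells/mL. Compound added for 15 min at room temperature, then anti-CD3 (clone X35, final 0.25 µg/mL). FLIPR fluorescence followed for 13 min. Peak minus baseline plotted against concentration gives EC₅₀. Mean of two or more experiments in duplicate ± SD.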

[20] = molecular target: Insulin receptor (Homo sapiens, UniProt P06213); test: Inhibition of Insulin receptor; in short: as §1
[21] = molecular target: Inhibitor of nuclear factor kappa-B kinase subunit beta (Homo sapiens, UniProt O14920); test: Inhibition of IKK beta kinase; in short: as §3
[22] = molecular target: Ribosomal protein S6 kinase alpha-5 (Homo sapiens, UniProt O75582); test: Inhibition of MSK-1 kinase; in short: as §2
[23] = molecular target: cAMP-dependent protein kinase (PKA) (Homo sapiens, UniProt P22694+P17612+P22612); test: Inhibition of Protein kinase A (PKA); assay type: protein assay; in short: as §3
[24] = molecular target: c-Jun N-terminal kinase, JNK (Homo sapiens, UniProt P45983+P53779+P45984); test: Inhibition of c-Jun N-terminal kinase; assay type: protein assay; in short: as §3
[25] = molecular target: Tyrosine-protein kinase Lyn (Homo sapiens, UniProt P07948); test: Inhibition of Protein tyrosine kinase Lyn; in short: as §1
[26] = Inhibition of Calcium/calmodulin-dependent protein kinase
[27] = molecular target: MAP kinase-activated protein kinase 5 (Homo sapiens, UniProt Q8IW41); test: Inhibition of Protein kinase PRAK; in short: as §2
[28] = molecular target: Casein kinase II (Homo sapiens, UniProt P19784+P67870+P68400); test: Inhibition of Casein kinase II; assay type: protein-complex assay; in short: as §3
[29] = molecular target: Ribosomal protein S6 kinase (P70S6K) (Homo sapiens, UniProt P23443+Q9UBS0); test: Inhibition of Ribosomal protein S6 kinase (P70S6K kinase); assay type: protein-complex assay; in short: as §3
[30] = molecular target: 3-phosphoinositide-dependent protein kinase 1 (Homo sapiens, UniProt O15530); test: Inhibition of Phospho-inositide dependent kinase 1 (PDK1); in short: as §3
[31] = Inhibition of Insulin-like growth factor receptor; in short: as §4
[32] = tissue or blood; assay type: functional, tissue-based; settings: Homo sapiens
[33] = organism: Homo sapiens; test: Inhibition of IL-2 production in human whole blood; assay type: functional
[34] = molecular target: RAC-alpha serine/threonine-protein kinase (Homo sapiens, UniProt P31749); test: Inhibition of Protein kinase B alpha; in short: as §3
[35] = Inhibition of Platelet-derived growth factor receptor; in short: as §4
[36] = molecular target: Protein kinase C (PKC); test: Inhibition of Protein kinase C; assay type: protein assay; in short: as §3
[37] = molecular target: Inhibitor of nuclear factor kappa-B kinase subunit alpha (Homo sapiens, UniProt O15111); test: Inhibition of IKK alpha kinase; in short: as §3
Sequence of Inhibitor of nuclear factor kappa-B kinase subunit alpha (O15111 whole entry): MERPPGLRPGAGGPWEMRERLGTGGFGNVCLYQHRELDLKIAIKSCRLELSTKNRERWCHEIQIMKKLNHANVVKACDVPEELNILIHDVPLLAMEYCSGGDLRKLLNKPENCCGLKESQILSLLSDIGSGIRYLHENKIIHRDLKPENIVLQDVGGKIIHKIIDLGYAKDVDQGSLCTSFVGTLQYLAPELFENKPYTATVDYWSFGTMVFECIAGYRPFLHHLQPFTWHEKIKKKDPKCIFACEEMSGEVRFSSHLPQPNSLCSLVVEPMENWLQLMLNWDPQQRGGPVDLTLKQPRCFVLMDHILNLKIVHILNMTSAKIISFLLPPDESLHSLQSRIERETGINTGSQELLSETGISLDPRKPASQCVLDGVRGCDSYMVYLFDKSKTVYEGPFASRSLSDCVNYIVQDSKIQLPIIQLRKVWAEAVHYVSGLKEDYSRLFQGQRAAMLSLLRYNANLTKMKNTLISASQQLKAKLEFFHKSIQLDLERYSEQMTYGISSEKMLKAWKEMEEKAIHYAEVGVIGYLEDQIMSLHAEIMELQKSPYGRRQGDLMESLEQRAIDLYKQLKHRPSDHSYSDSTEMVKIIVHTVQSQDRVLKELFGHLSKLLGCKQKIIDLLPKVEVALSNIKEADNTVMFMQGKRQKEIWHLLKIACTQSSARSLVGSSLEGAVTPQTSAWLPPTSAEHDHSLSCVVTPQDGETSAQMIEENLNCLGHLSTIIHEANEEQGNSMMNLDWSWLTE

Sequence of Inhibitor of nuclear factor kappa-B kinase subunit beta (O14920 whole entry): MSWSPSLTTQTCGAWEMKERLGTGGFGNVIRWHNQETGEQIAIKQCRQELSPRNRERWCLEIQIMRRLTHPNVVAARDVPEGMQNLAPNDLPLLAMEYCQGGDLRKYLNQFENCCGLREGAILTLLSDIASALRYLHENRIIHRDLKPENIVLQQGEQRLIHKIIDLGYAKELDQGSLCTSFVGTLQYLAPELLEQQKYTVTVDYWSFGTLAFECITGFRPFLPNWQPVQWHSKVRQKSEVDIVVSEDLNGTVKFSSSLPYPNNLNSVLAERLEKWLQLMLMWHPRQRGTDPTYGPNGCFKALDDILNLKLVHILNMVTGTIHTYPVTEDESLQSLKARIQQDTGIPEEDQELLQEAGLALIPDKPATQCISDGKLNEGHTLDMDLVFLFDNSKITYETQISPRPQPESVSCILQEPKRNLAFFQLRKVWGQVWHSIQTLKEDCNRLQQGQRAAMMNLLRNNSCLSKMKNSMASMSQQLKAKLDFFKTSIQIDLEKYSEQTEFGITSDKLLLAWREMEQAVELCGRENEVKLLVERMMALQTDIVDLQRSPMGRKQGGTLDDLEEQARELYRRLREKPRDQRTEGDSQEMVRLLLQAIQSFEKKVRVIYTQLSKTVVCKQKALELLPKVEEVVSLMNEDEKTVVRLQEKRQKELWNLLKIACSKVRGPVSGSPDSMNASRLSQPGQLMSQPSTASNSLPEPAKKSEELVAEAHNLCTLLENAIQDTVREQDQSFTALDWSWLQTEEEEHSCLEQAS
Sequence of Casein kinase II (P67870 whole entry): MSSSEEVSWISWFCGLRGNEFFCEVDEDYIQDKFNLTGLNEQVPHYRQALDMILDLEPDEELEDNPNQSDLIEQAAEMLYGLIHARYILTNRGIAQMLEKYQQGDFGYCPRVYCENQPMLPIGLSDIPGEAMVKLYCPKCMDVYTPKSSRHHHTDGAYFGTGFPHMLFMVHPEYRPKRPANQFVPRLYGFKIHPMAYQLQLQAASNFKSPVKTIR
Sequence of Casein kinase II (P68400 whole entry): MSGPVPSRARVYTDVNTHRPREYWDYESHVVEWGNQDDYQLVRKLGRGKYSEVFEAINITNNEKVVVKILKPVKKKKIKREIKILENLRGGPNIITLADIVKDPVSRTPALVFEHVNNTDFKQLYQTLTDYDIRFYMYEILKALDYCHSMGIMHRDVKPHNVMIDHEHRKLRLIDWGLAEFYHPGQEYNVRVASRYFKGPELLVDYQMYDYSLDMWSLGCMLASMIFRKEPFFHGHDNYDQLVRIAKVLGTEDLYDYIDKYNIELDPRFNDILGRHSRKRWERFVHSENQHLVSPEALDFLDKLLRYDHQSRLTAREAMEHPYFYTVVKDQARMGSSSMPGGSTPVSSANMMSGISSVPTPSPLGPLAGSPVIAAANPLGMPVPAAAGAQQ
Sequence of Casein kinase II (P19784 whole entry): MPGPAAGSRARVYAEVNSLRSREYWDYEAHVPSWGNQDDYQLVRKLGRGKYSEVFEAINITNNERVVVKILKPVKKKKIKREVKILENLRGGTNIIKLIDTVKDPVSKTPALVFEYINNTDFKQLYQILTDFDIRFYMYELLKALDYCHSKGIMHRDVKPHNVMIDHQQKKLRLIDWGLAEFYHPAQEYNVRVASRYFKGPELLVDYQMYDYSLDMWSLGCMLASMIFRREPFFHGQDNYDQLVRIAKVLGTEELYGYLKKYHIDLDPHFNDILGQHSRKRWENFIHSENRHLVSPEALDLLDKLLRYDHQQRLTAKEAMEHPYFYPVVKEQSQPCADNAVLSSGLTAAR
Sequence of Ribosomal protein S6 kinase (P70S6K) (Q9UBS0 whole entry): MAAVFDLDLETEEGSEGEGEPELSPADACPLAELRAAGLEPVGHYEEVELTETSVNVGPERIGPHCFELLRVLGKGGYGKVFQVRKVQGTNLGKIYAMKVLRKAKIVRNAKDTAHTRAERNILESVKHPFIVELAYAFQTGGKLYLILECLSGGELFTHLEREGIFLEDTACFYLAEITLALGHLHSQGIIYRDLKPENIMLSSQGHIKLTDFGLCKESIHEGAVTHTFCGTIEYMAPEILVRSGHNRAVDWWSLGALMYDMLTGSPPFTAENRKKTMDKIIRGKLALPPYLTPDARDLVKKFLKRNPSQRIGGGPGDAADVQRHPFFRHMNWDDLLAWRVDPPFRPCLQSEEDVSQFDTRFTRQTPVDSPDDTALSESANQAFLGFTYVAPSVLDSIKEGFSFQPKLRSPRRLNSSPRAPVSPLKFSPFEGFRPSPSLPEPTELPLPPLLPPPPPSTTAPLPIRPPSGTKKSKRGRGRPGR
Sequence of Ribosomal protein S6 kinase (P70S6K) (P23443 whole entry): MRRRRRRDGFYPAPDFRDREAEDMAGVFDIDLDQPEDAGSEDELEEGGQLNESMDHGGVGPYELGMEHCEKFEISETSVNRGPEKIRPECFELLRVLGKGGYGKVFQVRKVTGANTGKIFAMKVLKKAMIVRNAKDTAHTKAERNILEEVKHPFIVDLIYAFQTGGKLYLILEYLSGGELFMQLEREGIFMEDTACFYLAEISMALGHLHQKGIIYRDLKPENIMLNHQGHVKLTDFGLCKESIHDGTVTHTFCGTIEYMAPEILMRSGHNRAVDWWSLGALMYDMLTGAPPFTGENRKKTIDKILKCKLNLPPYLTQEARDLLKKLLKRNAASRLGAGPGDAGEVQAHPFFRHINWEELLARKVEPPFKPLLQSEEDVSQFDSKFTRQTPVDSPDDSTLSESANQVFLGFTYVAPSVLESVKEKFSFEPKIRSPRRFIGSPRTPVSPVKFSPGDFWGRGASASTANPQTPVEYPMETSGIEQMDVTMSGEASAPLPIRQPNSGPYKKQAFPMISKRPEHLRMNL
Sequence of Glycogen synthase kinase-3 beta (P49841 whole entry): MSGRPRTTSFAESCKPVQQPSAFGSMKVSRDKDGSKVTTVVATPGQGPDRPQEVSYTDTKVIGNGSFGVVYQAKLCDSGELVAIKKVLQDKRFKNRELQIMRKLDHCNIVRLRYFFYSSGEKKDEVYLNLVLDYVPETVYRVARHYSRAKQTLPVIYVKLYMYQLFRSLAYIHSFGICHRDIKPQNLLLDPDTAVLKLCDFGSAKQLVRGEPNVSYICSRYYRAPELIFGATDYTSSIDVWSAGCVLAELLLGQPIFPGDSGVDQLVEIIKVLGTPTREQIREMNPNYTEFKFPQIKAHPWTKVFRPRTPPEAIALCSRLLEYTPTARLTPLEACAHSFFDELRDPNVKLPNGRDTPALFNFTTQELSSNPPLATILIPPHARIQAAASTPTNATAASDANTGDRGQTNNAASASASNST
Sequence of Serine/threonine-protein kinase Sgk1 (O00141 whole entry): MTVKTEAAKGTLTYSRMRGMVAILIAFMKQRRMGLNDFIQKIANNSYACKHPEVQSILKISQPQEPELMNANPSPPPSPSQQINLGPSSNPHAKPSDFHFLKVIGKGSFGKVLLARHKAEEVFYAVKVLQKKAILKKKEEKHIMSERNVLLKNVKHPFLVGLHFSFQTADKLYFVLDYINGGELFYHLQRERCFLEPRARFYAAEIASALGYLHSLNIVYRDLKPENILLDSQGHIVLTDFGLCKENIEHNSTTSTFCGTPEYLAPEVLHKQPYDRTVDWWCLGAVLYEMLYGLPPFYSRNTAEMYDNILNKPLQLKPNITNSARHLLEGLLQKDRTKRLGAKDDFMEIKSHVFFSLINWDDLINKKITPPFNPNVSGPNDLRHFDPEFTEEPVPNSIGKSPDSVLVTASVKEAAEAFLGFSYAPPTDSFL
Sequence of MAP kinase-activated protein kinase 2 (P49137 whole entry): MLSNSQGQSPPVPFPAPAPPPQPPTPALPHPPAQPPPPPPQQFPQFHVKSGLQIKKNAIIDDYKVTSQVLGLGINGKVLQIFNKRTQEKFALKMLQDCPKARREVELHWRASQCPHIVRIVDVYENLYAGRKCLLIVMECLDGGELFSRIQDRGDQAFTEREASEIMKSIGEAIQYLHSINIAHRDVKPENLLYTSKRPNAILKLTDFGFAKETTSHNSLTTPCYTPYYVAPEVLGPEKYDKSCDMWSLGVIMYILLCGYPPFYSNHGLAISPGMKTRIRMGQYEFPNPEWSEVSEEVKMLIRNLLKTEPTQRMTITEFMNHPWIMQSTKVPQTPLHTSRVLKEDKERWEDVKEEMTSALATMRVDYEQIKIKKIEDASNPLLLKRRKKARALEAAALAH

## CCN(CC)C/C=C/c1nc(O)c2c(ccc3nc(Nc4c(Cl)cccc4Cl)n(C)c32)c1C
[1]
  IC50: 0.4 µM
[2]
  IC50: 0.0002 µM
[3]
  IC50: > 100 µM
[4]
  IC50: > 1 µM
[5]
  IC50: > 1 µM
[6]
  IC50: > 30 µM
[7]
  IC50: > 1 µM
[8]
  IC50: > 1 µM
[9]
  IC50: > 100 µM
[10]
  IC50: > 1 µM
[11]
  IC50: > 1 µM
[12]
  inhibition: 87%
[13]
  IC50: > 10 µM
[14]
  IC50: > 1 µM
[15]
  IC50: > 10 µM
[16]
  IC50: > 1 µM
[17]
  IC50: > 100 µM
[18]
  IC50: > 40 µM
[19]
  EC50: 0.007 µM
[20]
  IC50: > 100 µM
[21]
  IC50: 50 µM
[22]
  IC50: > 1 µM
[23]
  IC50: > 100 µM
[24]
  IC50: > 1 µM
[25]
  IC50: 0.002 µM
[26]
  IC50: > 100 µM
[27]
  IC50: > 1 µM
[28]
  IC50: > 1 µM
[29]
  IC50: > 1 µM
[30]
  IC50: > 1 µM
[31]
  IC50: > 100 µM
[32]
  EC50: 0.13 µM
[33]
  EC50: 1.8 µM
[34]
  IC50: > 1 µM
[35]
  IC50: 0.008 µM
[36]
  IC50: > 300 µM
[37]
  IC50: 50 µM
